A short description of series [1]: Selectivity ratio, IC50 for human H460 cells under normoxic condition to IC50 for human H460 cells under hypoxic condition. The class given is functional.
For series [2], the system named is HT-29. The experiment in a line: Cytotoxicity against human HT-29 cells assessed as growth reduction under normoxic condition after 72 hrs by MTT assay. In kind it is functional, cell-based. The following applies: HT-29, 72 h. An outline of the steps: (§1)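 H460 lung and HT29 colon carcinoma cells exposed to a range of compound concentrations for 72 h, either in air (normoxic) or under hypoxia (94% N2, 5% CO2, 1% O2). Viability/proliferation read by MTT; IC50 for proliferation inhibition.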
(In general: Tetrazolium dyes change colour on reduction, which living cells bring about.)

For series [3], the system named is NCI-H460. The experiment in a line: Cytotoxicity against human NCI-H460 cells assessed as growth reduction under hypoxic condition after 72 hrs by MTT assay. The class given is functional, cell-based. To be noted: NCI-H460, 72 h. In a few lines:
as §1

In series [4] the test system is HT-29. The experiment in a line: Selectivity ratio, IC50 for human HT-29 cells under normoxic condition to IC50 for human HT29 cells under hypoxic condition. The class given is functional.
Series [5] is described as follows: Drug level in Pd/C using 1 mg 3C-SN38 assessed as compound formation in presence of H2 after 2 hrs by LC/MS method. In a few lines:
(§2)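 Chemical reduction over Pd/C under H2 in THF at 37 °C. Products were analysed to follow release of the parent drug.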

Series [6] has as its system HT-29. The experiment in a line: Cytotoxicity against human HT-29 cells assessed as growth reduction under hypoxic condition after 72 hrs by MTT assay. In kind it is functional, cell-based. To be noted: HT-29, 72 h. In a few lines:
as §1

Series [7] in a line: Prodrug conversion in Pd/C assessed as 2-aminoimidazole intermediate of 3C-SN38 formation at 1 mg after 2 hrs in presence of H2 by LC/MS method. In a few lines: as §2
Series [8] can be described thus: Prodrug conversion assessed as Escherichia coli nitroreductase mediated SN38 reduction by measuring half life at 10 uM in presence of NADPH by HPLC method. The class given is ADME. To be noted: isolated protein. In a few lines: (§3)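 Prodrugs at 10 μM (1% DMSO) in PBS pH 7.4 incubated at 37 °C with E. coli nitroreductase (50 μg/mL) and NADPH (1 μmol/mL) for up to 1 h. Prodrug loss and active drug release tracked by HPLC.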

Series [9] relates to NCI-H460. The experiment in a line: Cytotoxicity against human NCI-H460 cells assessed as growth reduction under normoxic condition after 72 hrs by MTT assay. To be noted: NCI-H460, 72 h. The class given is functional, cell-based. An outline of the steps:
as §1

Series [10] is described as follows: Half life in ABS buffer at 10 uM at pH 5.0 by HPLC method. In kind it is physicochemical.
Series [11] in a line: Half life in PBS buffer at 10 uM at pH 6.5 by HPLC method. In kind it is physicochemical.
A short description of series [12]: Prodrug conversion in Pd/C assessed as SN38 formation at 1 mg after 2 hrs in presence of H2 by LC/MS method. In a few lines:
as §2

Series [13] in a line: Half life in PBS buffer at 10 uM at pH 7.4 by HPLC method. The class given is physicochemical.
The nature of series [14]: Drug degradation in human plasma assessed as compound half life at 10 uM by HPLC method. The class given is ADME, cell-free. An outline of the steps: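 Incubated in human plasma in vitro; remaining prodrug followed by HPLC over time and half-life derived.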
Series [15] is filed under the species Mus musculus. The experiment in a line: Drug degradation in mouse plasma assessed as compound half life at 10 uM by HPLC method.
The nature of series [16]: Prodrug conversion in Pd/C assessed as PTX formation at 1 mg after 2 hrs in presence of H2 by LC/MS method. An outline of the steps: as §2
A short description of series [17]: Prodrug conversion in Pd/C assessed as 2-aminoimidazole intermediate of 2C-PTX formation at 1 mg after 2 hrs in presence of H2 by LC/MS method. In a few lines:
as §2

A short description of series [18]: Prodrug conversion assessed as Escherichia coli nitroreductase mediated 2-aminoimidazole intermediate of 2C-PTX formation at 10 uM after 1 hr in presence of NADPH by HPLC method. In kind it is ADME. To be noted: isolated protein. An outline of the steps: as §3
Series [19] in a line: Drug level in Pd/C treated with 2C-PTX at 1 mg in presence of H2 after 2 hrs by LC/MS method. An outline of the steps: as §2
The nature of series [20]: Drug level in Pd/C treated with 3C-PTX at 1 mg in presence of H2 after 2 hrs by LC/MS method. In a few lines: as §2
A short description of series [21]: Prodrug conversion in Pd/C assessed as 2-aminoimidazole intermediate of 3C-PTX formation at 1 mg after 2 hrs in presence of H2 by LC/MS method. In a few lines:
as §2

This note sets out measurements from ChEMBL document CHEMBL4052793, “Synthesis and Biological Evaluation of Paclitaxel and Camptothecin Prodrugs on the Basis of 2-Nitroimidazole” (ACS Med Chem Lett, 2017).

As usually defined, the IC50 is the concentration at which inhibition is half-maximal. As usually defined, the half-life is the time in which the quantity being followed falls by half.

SMILES strings stand for the structures.

On to `CCc1c2c(nc3ccc(O)cc13)-c1cc3c(c(=O)n1C2)COC(=O)[C@]3(O)CC` [7-ETHYL-10-HYDROXYCAMPTOTHECIN], for which the “Ratio IC50” value in [1] is listed as 1.06; in series [4] it was 0.82. The IC50 is 96 nM in series [2], 47 nM in series [3] and 119 nM in [6]. Moreover, the Drug metabolism result in series [5] was “Metabolite detected”.

Regarding `CCc1c2c(nc3ccc(O)cc13)-c1cc3c(c(=O)n1C2)COC(=O)[C@@]3(CC)OC(=O)OCCCn1ccnc1[N+](=O)[O-]`, the Drug metabolism entry in series [7] and in series [12] was “Metabolite detected” throughout. For the same compound, the “Ratio IC50” value in series [1] is on record as 2.03; in [4] it was more than 1.67. In [8], the t1/2 result is reported as “<= 10 min”. The IC50 is more than 10000 nM in [2], 201 nM in [9], 99 nM in series [3] and 6020 nM in series [6]. For the same compound, the half-life at 10 µM in series [10] was 2400 min; in [11], more than 2880 min; in series [13], more than 2880 min; in series [14] it was 120 min; in [15], 37 min.

Turning to `CC(=O)O[C@H]1C(=O)[C@@]2(C)[C@H]([C@H](OC(=O)c3ccccc3)[C@]3(O)C[C@H](OC(=O)[C@H](OC(=O)OCCn4ccnc4[N+](=O)[O-])[C@@H](NC(=O)c4ccccc4)c4ccccc4)C(C)=C1C3(C)C)[C@]1(OC(C)=O)CO[C@@H]1C[C@@H]2O`, the “Ratio IC50” value in series [1] is on record as 1.5; in series [4] it was 3.11. Moreover, in series [8], the t1/2 result is “<= 10 min”. Also, the IC50 in series [2] came out at 140 nM; in series [9] it was 9 nM; in series [3], 6 nM; in series [6], 45 nM. The Drug metabolism result in series [16] is “Metabolite detected”; in series [17], “Metabolite detected”; in [18], “Metabolite_Notdetected”. Further, the half-life at 10 µM is 2880 min in series [10]; 1440 min in [11]; 1680 min in [13]; 120 min in [14]; 20 min in [15].

Turning to `CC(=O)O[C@H]1C(=O)[C@@]2(C)[C@H]([C@H](OC(=O)c3ccccc3)[C@]3(O)C[C@H](OC(=O)[C@H](O)[C@@H](NC(=O)c4ccccc4)c4ccccc4)C(C)=C1C3(C)C)[C@]1(OC(C)=O)CO[C@@H]1C[C@@H]2O` [PACLITAXEL], the IC50 in series [2] is 14 nM; in series [6] it was 15 nM. Moreover, the Drug metabolism result in [19] and in series [20] was “Metabolite detected” in each case.

Regarding `CC(=O)O[C@H]1C(=O)[C@@]2(C)[C@H]([C@H](OC(=O)c3ccccc3)[C@]3(O)C[C@H](OC(=O)[C@H](OC(=O)OCCCn4ccnc4[N+](=O)[O-])[C@@H](NC(=O)c4ccccc4)c4ccccc4)C(C)=C1C3(C)C)[C@]1(OC(C)=O)CO[C@@H]1C[C@@H]2O`, the “Ratio IC50” value in series [1] worked out at 1.17; in series [4], 1.82. Also, the t1/2 result in series [8] is reported as “<= 10 min”. The IC50 stood at 290 nM in series [2], 21 nM in series [9], 18 nM in series [3] and 159 nM in series [6]. The Drug metabolism entry in series [16] and in [21] was “Metabolite detected” each time. For the same compound, the half-life at 10 µM in [10] is more than 2880 min; in [11], 1440 min; in series [13] it was 2160 min; in series [14], 360 min; in series [15], 55 min.

In the case of `CCc1c2c(nc3ccc(O)cc13)-c1cc3c(c(=O)n1C2)COC(=O)[C@@]3(CC)OC(=O)OCCn1ccnc1[N+](=O)[O-]`, the “Ratio IC50” value in [1] was 1.44; in [4] it was more than 1.05. Besides, in [8], the t1/2 is on record as 30 min. Besides, the IC50 was more than 10000 nM in series [2], 91 nM in [9], 63 nM in series [3] and 9560 nM in [6]. The half-life at 10 µM was more than 2880 min in [10]; 2460 min in series [11]; more than 2880 min in [13]; 360 min in series [14]; 47 min in series [15].
